Experimental data as given in ChEMBL document CHEMBL1131126, “Naamidine A is an antagonist of the epidermal growth factor receptor and an in vivo active antitumor agent” (J Med Chem, 1998).

Key:
Format in all cases: functional
A-431 [1] = assay: In vivo inhibitory activity against A431 tumor implanted in athymic mice at 12.5 mg/kg […]; conditions: Mus musculus
In short: (§1)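 A431 squamous carcinoma cells (EGF receptor-overexpressing) implanted under the kidney capsule of athymic mice, N = 6 per group. Dosed once daily for 5 days starting the day after implantation. Tumor size assessed 7 days after implantation; result given as % inhibition of tumor growth, with deaths counted per group.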

A-431 [2] = assay: In vivo inhibitory activity against A431 tumor implanted in athymic mice at 50 mg/kg […]; conditions: Mus musculus; in short: as §1
Mus musculus = species: Mus musculus; assay: Selectivity for EGF over insulin receptors
In short: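 Ratio of insulin-stimulated IC50 to EGF-stimulated IC50, both from [3H]thymidine incorporation in EGF receptor-transfected NIH3T3 cells (1 h preincubation, 16 h mitogen stimulation, 1-h label).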

A-431 [3] = assay: In vivo inhibitory activity against A431 tumor implanted in athymic mice at 25 mg/kg […]; conditions: Mus musculus; in short: as §1
A-431 [4] = assay: In vivo inhibitory activity against A431 tumor implanted in athymic mice at 3.13 mg/kg […]; conditions: Mus musculus; in short: as §1

Selectivity (Mus musculus) | SMILES | inhibition in vivo at 12.5 mg/kg (A-431 [1]) [%] | inhibition in vivo at 50 mg/kg (A-431 [2]) [%] | inhibition in vivo at 25 mg/kg (A-431 [3]) [%] | inhibition in vivo at 3.13 mg/kg (A-431 [4]) [%]
0.18 | COc1ccc(Cc2cn(Cc3ccc(OC)cc3)c(NC3=NC(=O)N(C)C3=O)n2)cc1 | – | – | – | –
0.43 | COc1ccc(Cc2cn(Cc3ccc(O)cc3)c(NC3=NC(=O)N(C)C3=O)n2)cc1 | – | – | – | –

SMILES | Selectivity (Mus musculus) | inhibition in vivo at 12.5 mg/kg (A-431 [1]) [%] | inhibition in vivo at 50 mg/kg (A-431 [2]) [%] | inhibition in vivo at 25 mg/kg (A-431 [3]) [%] | inhibition in vivo at 3.13 mg/kg (A-431 [4]) [%]
COc1ccc(Cc2nc(NC3=NC(=O)N(C)C3=O)n(C)c2Cc2ccc(O)cc2)cc1 | 21 | 52 | 96.4 | 87.4 | 35
